The text below walks through data of ChEMBL document CHEMBL2169781, “Discovery and biological evaluation of a novel class of dual microsomal prostaglandin E2 synthase-1/5-lipoxygenase inhibitors based on 2-[(4,6-diphenethoxypyrimidin-2-yl)thio]hexanoic acid” (J Med Chem, 2011).

Data set [1] concerns the target T1, Polyunsaturated fatty acid 5-lipoxygenase (Homo sapiens, UniProt P09917).
T1 sequence (P09917 whole entry): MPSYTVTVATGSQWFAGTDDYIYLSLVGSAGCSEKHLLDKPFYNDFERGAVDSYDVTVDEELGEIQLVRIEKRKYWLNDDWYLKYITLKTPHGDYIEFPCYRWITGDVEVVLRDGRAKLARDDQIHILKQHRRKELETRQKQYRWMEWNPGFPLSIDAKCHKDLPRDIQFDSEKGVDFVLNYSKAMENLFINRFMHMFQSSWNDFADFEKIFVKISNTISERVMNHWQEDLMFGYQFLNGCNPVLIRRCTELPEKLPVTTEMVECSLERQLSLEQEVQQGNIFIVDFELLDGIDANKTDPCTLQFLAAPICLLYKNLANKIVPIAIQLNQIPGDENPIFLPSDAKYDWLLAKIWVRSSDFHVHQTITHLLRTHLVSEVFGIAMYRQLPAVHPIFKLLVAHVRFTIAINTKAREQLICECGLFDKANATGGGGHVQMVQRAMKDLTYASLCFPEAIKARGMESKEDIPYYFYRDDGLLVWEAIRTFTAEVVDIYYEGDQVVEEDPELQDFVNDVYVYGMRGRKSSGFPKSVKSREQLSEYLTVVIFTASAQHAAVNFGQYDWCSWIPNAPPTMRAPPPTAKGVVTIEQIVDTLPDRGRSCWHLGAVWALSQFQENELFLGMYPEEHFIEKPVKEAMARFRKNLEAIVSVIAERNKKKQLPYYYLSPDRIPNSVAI
As to the kind of experiment: Inhibition of human recombinant 5-lipoxygenase-mediated product formation from arachidonic acid after 5 to 10 mins by HPLC analysis. The method in brief: (§1)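 Human 5-LO expressed in E. coli BL21 (pT3-5LO) at 37 °C, purified and used at once. Enzyme (0.5 μg/mL in PBS/EDTA with 1 mM ATP) preincubated with compound 5–10 min at 4 °C, prewarmed 30 s at 37 °C, started with 2 mM CaCl₂ + 20 μM AA (±1 μM 13(S)-HpODE), 10 min at 37 °C, stopped with cold methanol, products by HPLC.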

The target of data set [2] is T2, Prostaglandin E synthase (Homo sapiens, UniProt O14684).
T2 sequence (O14684 whole entry): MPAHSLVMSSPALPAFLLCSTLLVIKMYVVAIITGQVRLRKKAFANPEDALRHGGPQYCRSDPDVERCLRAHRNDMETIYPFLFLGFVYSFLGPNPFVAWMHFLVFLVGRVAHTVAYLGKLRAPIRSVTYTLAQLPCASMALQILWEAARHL
The data set is described as follows: Inhibition of mPGES-1 in human IL-1beta-stimulated A549 cell microsomes assessed as reduction of PGE2 formation from PGH2 after 15 mins by RP-HPLC analysis. The arrangement: species or system Microsome. The method in brief:
(§2)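 A549 cells in DMEM with 2% FCS for 16 h, induced with IL-1β (1 ng/mL) for 72 h, homogenized. Microsomal pellet (174 000 × g) diluted in 0.1 M potassium phosphate pH 7.4 with 2.5 mM glutathione, given compound or DMSO for 15 min. PGH₂ added (20 μM final), 1 min at 4 °C, stopped with FeCl₂/citric acid. PGE₂ by SPE and RP-HPLC (UV 195 nm), 11β-PGE₂ internal standard. Tested up to 10 μM; IC₅₀ reported only above 50% inhibition at 10 μM.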

Data set [3] concerns the target T3, Polyunsaturated fatty acid 5-lipoxygenase (Homo sapiens) (UniProt P09917).
T3 sequence (whole entry): T1 sequence (P09917 whole entry)
The data set is described as follows: Inhibition of human recombinant 5-lipoxygenase-mediated product formation from arachidonic acid assessed as remaining activity at 10 uM after 5 to 10 mins by HPLC analysis. The method in brief: as §1

Data set [4] has as its target T1, Polyunsaturated fatty acid 5-lipoxygenase. The data set is described as follows: Inhibition of 5-lipoxygenase-mediated 5(S)-H(p)ETE formation in A23187-stimulated human PMNL incubated 10 mins prior to A23187 challenge.
Data set [5] has as its target Prostaglandin G/H synthase 2 (Homo sapiens) (UniProt P35354). As to the kind of experiment: Inhibition of human recombinant COX-2 mediated formation of 12-HHT from arachidonic acid assessed as remaining activity at 10 uM after 5 mins by HPLC analysis.
The target in data set [6] is Prostaglandin G/H synthase 1 (Ovis aries) (UniProt P05979). As to the kind of experiment: Inhibition of ovine COX-1 mediated formation of 12-HHT from arachidonic acid assessed as remaining activity at 10 uM after 5 mins by HPLC analysis.
The target in data set [7] is T1, Polyunsaturated fatty acid 5-lipoxygenase. As to the kind of experiment: Inhibition of 5-lipoxygenase-mediated 5(S)-H(p)ETE formation in fMLP-stimulated human PMNL incubated 10 mins prior to fMLP challenge.
Data set [8] can be described thus: Cytotoxicity in human polymorphonuclear leukocytes assessed as cell viability at 10 uM after 30 mins by MTT assay. (In general: Formazan colour is commonly taken as a measure of viable cells.)
Data set [9] deals with T4, Prostaglandin E synthase (Homo sapiens) (UniProt O14684).
T4 sequence (whole entry): T2 sequence (O14684 whole entry)
As to the kind of experiment: Inhibition of mPGES-1 in human IL-1beta-stimulated A549 cell microsomes assessed as residual activity by measuring reduction of PGE2 formation from PGH2 at 10 uM after 15 mins by RP-HPLC analysis. As to conditions: Microsome. The method in brief: as §2

By IC50 is commonly meant the concentration that inhibits the measured activity by half.

A value given as a limit tells only on which side of the number the result lay.

In the case of `O=C(O)CSc1nc(OCCc2ccccc2)cc(OCCc2ccccc2)n1`, the IC50 is more than 10000 nM in data set [1], more than 10000 nM in [2] and 7600 nM in data set [4]. For the same compound, the Activity in [3] was found to be 57%.

Turning to `CCCCC(Cc1cc(OCCc2ccccc2)ccc1OCCc1ccccc1)C(=O)O` (centres undefined), the Activity in data set [5] was 66.5%; in [6] it was 63.8%; in data set [3], 65.5%; in data set [8], “Non-toxic”. Also, the IC50 in data set [1] was more than 10000 nM; in data set [7], 900 nM; in data set [2], 2400 nM.

Take `CCCCC(Sc1nc(OCCCCc2ccccc2)cc(OCCCCc2ccccc2)n1)C(=O)O` (centres undefined): the results for the half-inhibitory concentration (IC50) in [1], in [2] and in data set [4] were 2200 nM, 900 nM and 700 nM, respectively.

In the case of `CCCCC(Sc1nc(OCCC(C)C)cc(OCCC(C)C)n1)C(=O)O` (centres undefined), the Activity in [9] was 54.5%. Further, the IC50 is 6800 nM in data set [1], more than 10000 nM in [2] and 1200 nM in [4].

For `CCCCC(Sc1nc(OCCC2CC2)cc(OCCC2CC2)n1)C(=O)O` (centres undefined), the IC50 in data set [1] was found to be 9300 nM; in data set [2] it was 9600 nM; in data set [4], 1200 nM.

`CCCCC(Sc1nc(OCCCc2ccccc2)cc(OCCCc2ccccc2)n1)C(=O)O` (centres undefined): the IC50 turned out to be 2700 nM in data set [1], 2200 nM in [2] and 900 nM in data set [4].

With `CCCCC(Cc1cc(OCCc2ccccc2)cc(OCCc2ccccc2)c1)C(=O)O` (centres undefined), the Activity in data set [5] was 78.4%; in data set [6], 78.7%; in [3], 80.3%; in [8], “Non-toxic”. Besides, the IC50 in data set [1] was more than 10000 nM; in data set [2], 2400 nM; in [4], 4700 nM.

As to `CCCC/C(=C\c1cc(OCCc2ccccc2)ccc1OCCc1ccccc1)C(=O)O`, the Activity was 94.4% in data set [5], 68% in data set [6], 78.2% in data set [3] and “Non-toxic” in data set [8]. The IC50 in [1] was more than 10000 nM; in data set [7], 900 nM; in data set [2], 1500 nM.

`CCCC/C(=C\c1cccc(OCCc2ccccc2)c1OCCc1ccccc1)C(=O)O`: the Activity in data set [5] is 113%; in [6], 86.8%; in [3] it was 91.3%; in [8], “Non-toxic”. The IC50 in data set [1] was more than 10000 nM; in [7] it was 800 nM; in data set [2], 1100 nM.

In the case of `CCCCC(Sc1nc(OCCc2ccc(C)cc2)cc(OCCc2ccc(C)cc2)n1)C(=O)O` (centres undefined), the IC50 came out at 3100 nM in data set [1], 900 nM in data set [2] and 500 nM in [4].

`CCCCC(Sc1nc(OCCc2ccccc2)cc(OCCc2ccccc2)n1)C(=O)O` (centres undefined): the IC50 in [1] amounted to 4700 nM; in data set [2] it was 1200 nM; in data set [4] it was 600 nM.

Consider `CCCCC(Cc1ccc(OCCc2ccccc2)c(OCCc2ccccc2)c1)C(=O)O` (centres undefined), for which the Activity in data set [5] was 86.4%; in data set [6], 95.8%; in data set [3], 54%; in [8] it was “Non-toxic”. For the same compound, the IC50 in data set [1] is more than 10000 nM; in data set [2] it was 2700 nM; in [4], 6000 nM.

Turning to `CCCCC(Sc1nc(OCc2ccccc2)cc(OCc2ccccc2)n1)C(=O)O` (centres undefined), the values for the IC50 in data set [1], in data set [7] and in data set [2] were 5000 nM, 1800 nM and 3800 nM, respectively.

As for `CCCC/C(=C\c1cc(OCCC2CCCCC2)ccc1OCCC1CCCCC1)C(=O)O`, the Activity in [5] is 123%; in data set [6], 76.4%; in [3], 73%; in data set [8], “Non-toxic”. Also, the IC50 in [1] was more than 10000 nM; in data set [2] it was 3400 nM; in [4] it was 800 nM.

For the compound `CCCCC(Sc1nc(OCCC2CCCCCC2)cc(OCCC2CCCCCC2)n1)C(=O)O` (centres undefined), the results for the Activity in data set [9] and in data set [3] were 62.4% and 53.8%, respectively. For the same compound, the figures for the IC50 in [1], in data set [2] and in [4] were more than 10000 nM, more than 10000 nM and 2400 nM, respectively.

Turning to `CCC(Sc1nc(OCCc2ccccc2)cc(OCCc2ccccc2)n1)C(=O)O` (centres undefined), the figures for the IC50 in data set [1], in data set [7] and in [2] were 9000 nM, 2800 nM and 7300 nM, respectively.

In the case of `CCCCC(Sc1nc(OCCC2CCCCC2)cc(OCCC2CCCCC2)n1)C(=O)O` (centres undefined), the IC50 worked out at 9000 nM in [1], 2400 nM in data set [2] and 800 nM in data set [4].

For `CCCCC(Sc1nc(OCCc2ccc(C(F)(F)F)cc2)cc(OCCc2ccc(C(F)(F)F)cc2)n1)C(=O)O` (centres undefined), the IC50 was 2200 nM in data set [1], 1900 nM in [2] and 500 nM in [4].

Regarding `CCCC/C(=C\c1cc(OCc2ccc(C(F)(F)F)cc2)ccc1OCc1ccc(C(F)(F)F)cc1)C(=O)O`, the Activity in [9] is 55.1%; in data set [5] it was 102%; in data set [6] it was 82.6%; in [8], “Non-toxic”. For the same compound, the values for the IC50 in data set [1], in data set [2] and in data set [4] were 4400 nM, more than 10000 nM and 200 nM, respectively.

`CCCCC(Sc1nc(OCCC2CCCC2)cc(OCCC2CCCC2)n1)C(=O)O` (centres undefined): the Activity in data set [9] amounted to 90%. For the same compound, the 50% inhibitory concentration (IC50) in data set [1] was 6800 nM; in [2] it was more than 10000 nM; in [4] it was 4000 nM.

On to `CCCCC(Sc1nc(OCCc2ccc([N+](=O)[O-])cc2)cc(OCCc2ccc([N+](=O)[O-])cc2)n1)C(=O)O` (centres undefined), for which the IC50 turned out to be 2800 nM in data set [1], 3700 nM in data set [2] and 500 nM in [4].

On to `CCCCC(Cc1cccc(OCCc2ccccc2)c1OCCc1ccccc1)C(=O)O` (centres undefined), for which the Activity in data set [5] is 89.6%; in data set [6], 66.1%; in data set [8], “Non-toxic”. For the same compound, the figures for the IC50 in data set [1], in data set [2] and in data set [4] were 4900 nM, 3900 nM and 2100 nM, respectively.

For the compound `O=C(O)C(Sc1nc(OCCc2ccccc2)cc(OCCc2ccccc2)n1)c1ccccc1` (centres undefined), the IC50 in [1] was found to be 4900 nM; in data set [7], 800 nM; in [2], 1200 nM.

Turning to `CCCCC(Sc1cc(OCCc2ccccc2)cc(OCCc2ccccc2)c1)C(=O)O` (centres undefined), the figures for the Activity in data set [5], in data set [6] and in [8] were 110%, 71.3% and “Non-toxic”, respectively. The IC50 in data set [1] is 7200 nM; in data set [2] it was 4600 nM; in data set [4], 800 nM.

`CCCC/C(=C\c1cc(OCCc2ccccc2)cc(OCCc2ccccc2)c1)C(=O)O`: the Activity in [5] was 81.4%; in data set [6], 81.4%; in data set [3], 62.7%; in data set [8], “Non-toxic”. For the same compound, the IC50 was more than 10000 nM in data set [1], 2800 nM in [2] and 700 nM in data set [4].

As for `CCCCC(Sc1nc(OCCc2ccsc2)cc(OCCc2ccsc2)n1)C(=O)O` (centres undefined), the IC50 in data set [1] is 9300 nM; in data set [2] it was 6500 nM; in data set [4], 600 nM.

In the case of `CCCCC(Sc1nc(OCCc2ccc(C#N)cc2)cc(OCCc2ccc(C#N)cc2)n1)C(=O)O` (centres undefined), the IC50 in [1] stood at 6600 nM; in [2], 5900 nM; in [4], 700 nM.
